Experimental data collected from several papers.
Compare with care: the assays were run in different laboratories.
Target: Tyrosine-protein kinase receptor TYRO3 (TYRO3, Homo sapiens, UniProt Q06418)

Structure (SMILES)	assay	setting	measurement	result
COc1cc2ncnc(Nc3ccc(Oc4ccccc4)c(C)c3C)c2cc1OC	enzyme activity, inhibitor	1 µM	inhibition	25%
CN1CC(Oc2cnc(C#N)cc2-c2ccn3nc(NC(=O)C4CC4)cc3c2)C1	enzyme activity, inhibitor	1 µM	inhibition	-2%
Cc1sc(C(=O)NC2COC2)cc1-n1cc(NC(=O)Nc2c(F)cccc2Cl)cn1	enzyme activity, inhibitor	10 µM	remaining activity	98.8%
Nc1ncnc2occ(-c3ccc(NC(=O)Nc4cc(C(F)(F)F)ccc4F)cc3)c12	cell-free assay	20 µM	remaining signal	2%
C=CC(=O)Nc1cc(Nc2nccc(Nc3cc(Cl)c(F)cc3C(C)(C)O)n2)c(OC)cc1N1CC[C@@H](N(C)C)C1	enzyme activity, inhibitor	1 µM	inhibition	5%
Cn1c2c(c3ccccc31)C(C#N)C(C)(C)NC2=O (centres unmarked)	thermal stability, DSF	10 µM	ΔTm	-0.1 °C
Cc1ccc(Nc2nccc(N(C)c3ccc4c(C)n(C)nc4c3)n2)cc1S(N)(=O)=O	cell-free assay	10 µM	inhibition	55%
Cn1c2c(c3ccc(Cl)c(Cl)c31)C(C#N)C1(CCN(C(=O)OC(C)(C)C)CC1)NC2=O (racemic)	thermal stability, DSF	10 µM	ΔTm	0 °C
O=C(N1CCS(=O)(=O)CC1)N1C[C@H](c2ccc(OC(F)(F)F)cc2)C[C@H](c2nc(C3CC3)no2)C1	cell-free assay, competition with immobilised ligand	1 µM	remaining binding	98%
CNC(=O)c1cc2c(Oc3ccc(NC(=O)C4(C(=O)Nc5ccc(F)cc5)CC4)cc3)ccnc2cc1OC	enzyme activity, inhibitor, radiometric	1 µM	inhibition	100%
CCCOc1ccc([C@@H]2[C@@H](C(=O)O)[C@H](c3ccc4c(c3)OCO4)CN2CC(=O)Nc2c(CC)cccc2CC)cc1	cell-free assay, competition with immobilised ligand	1 µM	remaining binding	94%
CC(C)(O)[C@H]1CC[C@H](Nc2ccc3ncc(-c4cccc(C(F)(F)F)c4)n3n2)CC1	enzyme activity, inhibitor	1 µM	remaining activity	22.3%
COc1cccc(CNC(=O)c2nc3scc(COCc4ccc(C(=O)O)cc4)c3c(=O)[nH]2)c1	cell-free assay, competition with immobilised ligand	1 µM	remaining binding	100%
COc1cc(Cl)c(C(=O)N[C@@H](CN[C@H]2CC[C@@H](N)CC2)Cc2ccc(C#N)cc2)cc1-c1ccc(CN[C@H](C)c2ccc(C)cc2)o1	enzyme activity, inhibitor	1 µM	remaining activity	85%
Cn1cc(Cl)c2c(Oc3c(F)cc(Nc4cc(Cl)nc(N)n4)cc3F)ccnc21	cell-free assay, competition with immobilised ligand	0.1 µM	remaining binding	80%
CC/C(=N\NC(=O)NCc1cccc(O)c1)c1ccc(O)c(C)c1O	enzyme activity, inhibitor	0.1 µM	inhibition	2.7%
CCN(CC)CCNC(=O)c1c(C)[nH]c(/C=C2\C(=O)Nc3ccc(F)cc32)c1C	cell-free assay	10 µM	inhibition	95%
CCS(=O)(=O)c1cc2cc(C[C@@](O)(CC(C)(C)c3ccc(F)cc3C(N)=O)C(F)(F)F)[nH]c2cn1	cell-free assay, competition with immobilised ligand	1 µM	remaining binding	92%
Cc1ccc(C(=O)Nc2ccc(CN3CCN(C)CC3)c(C(F)(F)F)c2)cc1C#Cc1cnc2cccnn12	cell-free assay	23.5 nM	remaining signal	73%
COCCOc1nc(-c2ccc(Cl)nc2)nc2c1CN(C(=O)c1ncn3ccccc13)CC2	cell-free assay, competition with immobilised ligand	0.1 µM	remaining binding	100%
Cn1c2c(c3ccc(Cl)c(Cl)c31)C(C#N)C1(CCNCC1)NC2=O (racemic)	thermal stability, DSF	10 µM	ΔTm	-0.4 °C
Cc1nc(N2CC[C@@H](O)C2)ncc1-c1cc(C(F)(F)F)cc2[nH]ncc12	cell-free assay, competition with immobilised ligand	1 µM	remaining binding	66%
O=C1Nc2ccc(Cl)cc2C1=Cc1cc(Cl)c(O)c(Cl)c1	cell-free assay	0.5 µM	remaining signal	94.9%
CC(C)c1ccc(NC(=O)c2cccs2)c(-c2nc3ccccc3[nH]c2=O)c1	enzyme activity, inhibitor	1 µM	activity vs control	103%
Cn1c2c(Cl)c(Cl)ccc2c2cc(N)[nH]c(=O)c21	thermal stability, DSF	10 µM	ΔTm	1.1 °C
CC(C)(C)c1nc2c(s1)c1nc(N)ncc1c1ccc(NS(=O)(=O)c3c(F)cccc3F)c(F)c12	enzyme activity, inhibitor, radiometric	1 µM	remaining activity	91%
O=C1CCc2cc(Nc3cc(OC4CCOCC4)c([N+](=O)[O-])cc3Cl)ccc2N1	cell-free assay, competition with immobilised ligand	1 µM	remaining binding	100%
Oc1cccc(-c2nc(N3CCOCC3)c3oc4ncccc4c3n2)c1	cell-free assay	0.5 µM	remaining signal	102%
CCCOc1ccc(OC)c(F)c1C(=O)c1ccc(C(=O)N[C@@H]2CNC[C@H]2NC(=O)c2ccc3[nH]ncc3c2)cc1	enzyme activity, inhibitor	10 µM	remaining activity	51%
